Usually AUC(0-t) stands for exposure summed from dosing to a finite time, without extrapolation to infinity.

Each structure is given as a SMILES string. “Also recorded” adds a separate entry of the source. Like-named read-outs stand apart in the source and are kept apart here.

The text below walks through data of PMC8995271 (Targeted Oncology, 2022).

The nature of data set [1]: Phase Ib dose-limiting toxicities and MTD determination. It counts as in vivo, human.
The nature of data set [2]: Treatment-related adverse events. It counts as in vivo, human.
For data set [3], the system named is advanced or metastatic solid tumors. Nature of the data set: Tumor response. The format is in vivo, human.
The nature of data set [4]: Varlitinib plasma pharmacokinetics in patients, cycle 1. The note with it: human, oral, mean AUC0–24h, cohorts pooled. It counts as in vivo. An outline of the steps: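 Blood samples taken in cycle 1 from patients on intermittent (4 days on/3 off) oral twice-daily varlitinib with weekly chemotherapy ± trastuzumab. Sampling was on cycle 1 day 5 at 0, 0.5, 1, 2, 5, 7 and 24 h after the varlitinib dose.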

The nature of data set [5]: Paclitaxel pharmacokinetics in patients, cycle 1 day 1 and day 8. It counts as in vivo, human. Particulars: for AUC(0-t): human, plasma, mean AUC0–24h of paclitaxel, cycle 1 day 1.
A further data set relates to HER1. Particulars: read-out: half maximal inhibitory concentration for inhibiting the phosphorylation of HER1; ref [17], [23]–[26]; cited from earlier work.
The subject of another data set is HER2. The note with it: read-out: half maximal inhibitory concentration for inhibiting the phosphorylation of HER2; ref [17], [23]–[26]; cited from earlier work.
The next data set relates to HER4. The note with it: read-out: half maximal inhibitory concentration for inhibiting the phosphorylation of HER4; ref [17], [23]–[26]; cited from earlier work.
For data set [6] the following is noted: cited from earlier work.
For data set [7] the following is noted: cited from earlier work. The source holds these as a separate data set.
Where [8] appears, read: cohort A2: varlitinib 400 mg BD continuous + carboplatin + paclitaxel.
[9] abbreviates: cohort B (varlitinib + paclitaxel), n = 1.

Take `C[C@@H]1COC(Nc2ccc3ncnc(Nc4ccc(OCc5nccs5)c(Cl)c4)c3c2)=N1` [varlitinib]: the “DLT in cycle 1 (type = number of patients)” value was “Febrile neutropenia = 3” in data set [1] (setting [8]), “Febrile neutropenia = 1; also recorded: G3 transaminitis =1” in [1] (cohort B2: varlitinib 400 mg BD intermittent + paclitaxel) and “G3 diarrhea = 1” in [1] (cohort B3: varlitinib 300 mg BD continuous + paclitaxel). The “Number with DLTs” value was 3/5 in data set [1] (setting [8]); 2/4 in data set [1] (cohort A3: varlitinib 400 mg BD intermittent + carboplatin + paclitaxel); 2/6 in [1] (cohort A4: varlitinib 300 mg BD intermittent + carboplatin + paclitaxel); 0/6 in data set [1] (cohort B1: varlitinib 300 mg BD intermittent + weekly paclitaxel); 2/4 in data set [1] (cohort B2: varlitinib 400 mg BD intermittent + weekly paclitaxel); 4/6 in [1] (cohort B3: varlitinib 300 mg BD continuous + weekly paclitaxel). For the same molecule, the “DLT G3/4 neutropenia, patients” value is given as 33.3% in data set [1] (cohort A (varlitinib + carboplatin + paclitaxel), n = 6 of 18) and 18.8% in data set [1] (cohort B (varlitinib + paclitaxel), n = 3 of 16). The “DLT G3 diarrhea, patients” value in data set [1] (setting [9]) was found to be 6.25%. Besides, the “DLT G3 transaminitis, patients” value in [1] (setting [9]) is 6.25%. Moreover, the “recommended phase II dose of varlitinib for the triplet combination” value in data set [1] (intermittently, with weekly paclitaxel and 3-weekly subcutaneous trastuzumab 600 mg) is 300 mg. Also, the “all grade pneumonitis rate” value in data set [2] is 5.4%. Besides, the “patients with reduction in left ventricular ejection fraction or cardiomyopathy” value in data set [2] (all cohorts) is given as “None”. The treatment-related mortality result in [2] (all cohorts) is on record as “no treatment-related mortality”. In addition, the “any grade AE diarrhea” value in data set [2] (overall, all cohorts (n = 37)) is on record as 70.2%. For the same molecule, in data set [2] (overall, all cohorts (n = 37)), the “any grade AE fatigue” value was 67.5%. In [2] (overall, all cohorts (n = 37)), the “any grade AE neutropenia” value is 45.9%. In addition, in data set [2] (overall, all cohorts (n = 37)), the “grade 3 and above AE hyponatremia” value is 16.2%. Also, the “grade 3 and above AE hypophosphatemia” value in [2] (overall, all cohorts (n = 37)) is given as 13.5%. For the same molecule, the “grade 3 and above AE neutropenia” value in [2] (overall, all cohorts (n = 37)) was found to be 40.5%. Moreover, the “median duration on study treatment” value in data set [3] (all patients, range 0.1–17.1 months) is on record as 3.0 months; in data set [3] (patients who achieved a partial response, range 2.2–17.1 months), 5.0 months. Also, the “median PFS” value in [3] (all patients, range 0.3–17.1 months) worked out at 3.7 months. The molecule also had an overall response rate in data set [3] (entire cohort, 11/37) of 29.7%. The same molecule showed a partial response rate in [3] (excluding the two subjects with non-metastatic breast cancer, 10/30) of 33.3%. Also, the stable disease in [3] (excluding the two subjects with non-metastatic breast cancer, 13/30) worked out at 43.3%. The “stable disease as best response” value in data set [3] (patients evaluable for response, 13/31) came to 41.9%. The objective responses in [3] (varlitinib 300 mg continuous, 1/5 evaluable) turned out to be 20%; in data set [3] (varlitinib 300 mg intermittent, 4/14 evaluable) it was 28.6%; in data set [3] (varlitinib 400 mg continuous, 2/5 evaluable) it was 40%; in data set [3] (varlitinib 400 mg intermittent, 3/6 evaluable), 50%; in [3] (varlitinib 500 mg continuous, 1/1 evaluable), 100%. In addition, the AUC(0-t) in data set [4] (300-mg intermittent dosing) was found to be 44000 ng·h/mL; in data set [4] (400-mg intermittent dosing), 75600 ng·h/mL. The “effect of varlitinib on the pharmacokinetics (Cmax, AUC) of paclitaxel” value in data set [5] (paclitaxel 80 mg/m^2 weekly) was “Varlitinib was well tolerated and did not significantly affect the pharmacokinetics of paclitaxel”. For the same molecule, the IC50 was 7 nM in the data set on HER1, 2 nM with HER2 and 4 nM in the data set on HER4. Besides, in data set [6] (monotherapy (ARRAY 543-103), continuous dose twice a day), the “maximum tolerated dose (MTD)” value was 500 mg. For the same molecule, the median half-life in data set [6] (reported in other studies) is 5 to 7 h. The “febrile neutropenia, patients” value in data set [6] (varlitinib in combination with 3-weekly docetaxel, phase I study) was 7%.

For `CCOc1cc2ncc(C#N)c(Nc3ccc(OCc4ccccn4)c(Cl)c3)c2cc1NC(=O)/C=C/CN(C)C` [neratinib, reference compound], the IC50 is 12 nM with HER1, 39 nM in the data set with HER2 and 19 nM in the data set with HER4.

Consider `CS(=O)(=O)CCNCc1ccc(-c2ccc3ncnc(Nc4ccc(OCc5cccc(F)c5)c(Cl)c4)c3c2)o1` [lapatinib], for which the IC50 in the data set on HER2 is […]. Moreover, the “grade 3 and 4 diarrhea rate” value in data set [7] (combination of lapatinib and capecitabine) is given as 12%; in data set [7] (combination of lapatinib and letrozole), 8%.

As for `CC(=O)O[C@H]1C(=O)[C@@]2(C)[C@H]([C@H](OC(=O)c3ccccc3)[C@]3(O)C[C@H](OC(=O)[C@H](O)[C@@H](NC(=O)c4ccccc4)c4ccccc4)C(C)=C1C3(C)C)[C@]1(OC(C)=O)CO[C@@H]1C[C@@H]2O` [paclitaxel, reference compound], the exposure AUC(0-t) was 5010 ± 1860 ng·h/mL in data set [5] (varlitinib 300-mg intermittent dosing cohorts (A4, B1, C1)) and 6130 ± 2050 ng·h/mL in data set [5] (varlitinib 400-mg intermittent dosing cohorts (A3, B2)).
